Test results as given in ChEMBL document CHEMBL4689842, “EUbOPEN Chemogenomics Library wave 1” (2021).
“And” between values parts separate entries of the source, which are not always exact repeats. Equal entries are not always repeated.

System: HEK-293T
Assay: Multiplex assay against HEK293T;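 for Population Tubulin-Different-Phenotype (%): share of the cells with healthy nuclei that show this phenotype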
Type: toxicity, cell-based
Conditions: human
Outline: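 Live cells carried four stains from seeding: Hoechst33342, BioTracker Green Microtubule Cytoskeleton Dye, MitoTracker Red and Annexin V Alexa Fluor 680. They were imaged on a CQ1 microscope at 37°C and 5% CO2 after compound addition. Using CellPathfinder machine-learning gating, cells were split into Hoechst high-intensity objects or normal cells, normal cells into healthy, pyknosed or fragmented nuclei, and pyknosed cells into mitotic or apoptotic; tubulin, mitochondrial-mass and membrane-permeability phenotypes are per cents of healthy-nucleus cells.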

[1] = 12 h, 1 µM, compound concentration 1 uM, replicate 1
[2] = 12 h, 1 µM, compound concentration 1 uM, replicate 2
[3] = 12 h, 10 µM, compound concentration 10 uM, replicate 1
[4] = 12 h, 10 µM, compound concentration 10 uM, replicate 2
[5] = 24 h, 1 µM, compound concentration 1 uM, replicate 1
[6] = 24 h, 1 µM, compound concentration 1 uM, replicate 2
[7] = 24 h, 10 µM, compound concentration 10 uM, replicate 1
[8] = 24 h, 10 µM, compound concentration 10 uM, replicate 2
[9] = 48 h, 1 µM, compound concentration 1 uM, replicate 1
[10] = 48 h, 1 µM, compound concentration 1 uM, replicate 2
[11] = 48 h, 10 µM, compound concentration 10 uM, replicate 1
[12] = 48 h, 10 µM, compound concentration 10 uM, replicate 2

O=C1NCN(c2ccccc2)C12CCN(CCCOc1ccc(F)cc1)CC2 [SPIRAMIDE]
Population Apoptotic (%) [1]: 41%
Population Fragmented Nuclei (%) [1]: 15%
Population Hoechst High Intensity Objects (%) [1]: 12%
Population Membrane Permeable-Phenotype (%) [1]: 4%
Population Mitochondria Different-Phenotype (%) [1]: 81%
Population Mitotic Cells (%) [1]: 58%
Population Normal (%) [1]: 87%
Population Pyknosed Nuclei (%) [1]: 45%
Population Tubulin-Different-Phenotype (%) [1]: 35%
Total Cell Count [1]: 216
Population Apoptotic (%) [2]: 11%
Population Fragmented Nuclei (%) [2]: 10%
Population Healthy Nuclei (%) [2]: 38%
Population Hoechst High Intensity Objects (%) [2]: 7%
Population Membrane Permeable-Phenotype (%) [2]: 12%
Population Mitochondria Different-Phenotype (%) [2]: 11%
Population Mitotic Cells (%) [2]: 88%
Population Normal (%) [2]: 92%
Population Pyknosed Nuclei (%) [2]: 50%
Population Tubulin-Different-Phenotype (%) [2]: 20%
Total Cell Count [2]: 179
Population Apoptotic (%) [3]: 66%
Population Fragmented Nuclei (%) [3]: 16%
Population Healthy Nuclei (%) [3]: 13%
Population Hoechst High Intensity Objects (%) [3]: 17%
Population Membrane Permeable-Phenotype (%) [3]: 0%
Population Mitochondria Different-Phenotype (%) [3]: 95%
Population Mitotic Cells (%) [3]: 33%
Population Normal (%) [3]: 82%
Population Pyknosed Nuclei (%) [3]: 70%
Population Tubulin-Different-Phenotype (%) [3]: 95%
Total Cell Count [3]: 210
Population Apoptotic (%) [4]: 19%
Population Fragmented Nuclei (%) [4]: 3%
Population Healthy Nuclei (%) [4]: 34%
Population Hoechst High Intensity Objects (%) [4]: 2%
Population Membrane Permeable-Phenotype (%) [4]: 7%
Population Mitochondria Different-Phenotype (%) [4]: 55%
Population Mitotic Cells (%) [4]: 80%
Population Normal (%) [4]: 97%
Population Pyknosed Nuclei (%) [4]: 62%
Population Tubulin-Different-Phenotype (%) [4]: 46%
Total Cell Count [4]: 194
Population Apoptotic (%) [5]: 50%
Population Fragmented Nuclei (%) [5]: 13%
Population Healthy Nuclei (%) [5]: 57%
Population Hoechst High Intensity Objects (%) [5]: 10%
Population Membrane Permeable-Phenotype (%) [5]: 0%
Population Mitochondria Different-Phenotype (%) [5]: 66%
Population Mitotic Cells (%) [5]: 50%
Population Normal (%) [5]: 89%
Population Pyknosed Nuclei (%) [5]: 28%
Population Tubulin-Different-Phenotype (%) [5]: 34%
Total Cell Count [5]: 248
Population Apoptotic (%) [6]: 6%
Population Fragmented Nuclei (%) [6]: 8%
Population Healthy Nuclei (%) [6]: 61%
Population Hoechst High Intensity Objects (%) [6]: 3%
Population Membrane Permeable-Phenotype (%) [6]: 6%
Population Mitochondria Different-Phenotype (%) [6]: 17%
Population Mitotic Cells (%) [6]: 93%
Population Normal (%) [6]: 96%
Population Pyknosed Nuclei (%) [6]: 30%
Population Tubulin-Different-Phenotype (%) [6]: 29%
Total Cell Count [6]: 207
Population Apoptotic (%) [7]: 69%
Population Fragmented Nuclei (%) [7]: 17%
Population Healthy Nuclei (%) [7]: 19%
Population Hoechst High Intensity Objects (%) [7]: 17%
Population Membrane Permeable-Phenotype (%) [7]: 5%
Population Mitochondria Different-Phenotype (%) [7]: 97%
Population Mitotic Cells (%) [7]: 30%
Population Normal (%) [7]: 82%
Population Pyknosed Nuclei (%) [7]: 62%
Population Tubulin-Different-Phenotype (%) [7]: 100%
Total Cell Count [7]: 231
Population Apoptotic (%) [8]: 21%
Population Fragmented Nuclei (%) [8]: 3%
Population Healthy Nuclei (%) [8]: 54%
Population Hoechst High Intensity Objects (%) [8]: 1%
Population Membrane Permeable-Phenotype (%) [8]: 2%
Population Mitochondria Different-Phenotype (%) [8]: 59%
Population Mitotic Cells (%) [8]: 78%
Population Normal (%) [8]: 98%
Population Pyknosed Nuclei (%) [8]: 42%
Population Tubulin-Different-Phenotype (%) [8]: 59%
Total Cell Count [8]: 256
Population Apoptotic (%) [9]: 35%
Population Fragmented Nuclei (%) [9]: 10%
Population Healthy Nuclei (%) [9]: 77%
Population Hoechst High Intensity Objects (%) [9]: 7%
Population Membrane Permeable-Phenotype (%) [9]: 1%
Population Mitochondria Different-Phenotype (%) [9]: 26%
Population Mitotic Cells (%) [9]: 64%
Population Normal (%) [9]: 92%
Population Pyknosed Nuclei (%) [9]: 12%
Population Tubulin-Different-Phenotype (%) [9]: 22%
Total Cell Count [9]: 484
Population Apoptotic (%) [10]: 8%
Population Fragmented Nuclei (%) [10]: 4%
Population Healthy Nuclei (%) [10]: 82%
Population Hoechst High Intensity Objects (%) [10]: 2%
Population Membrane Permeable-Phenotype (%) [10]: 7%
Population Mitochondria Different-Phenotype (%) [10]: 7%
Population Mitotic Cells (%) [10]: 91%
Population Normal (%) [10]: 97%
Population Pyknosed Nuclei (%) [10]: 13%
Population Tubulin-Different-Phenotype (%) [10]: 20%
Total Cell Count [10]: 363
Population Apoptotic (%) [11]: 59%
Population Fragmented Nuclei (%) [11]: 17%
Population Healthy Nuclei (%) [11]: 30%
Population Hoechst High Intensity Objects (%) [11]: 18%
Population Membrane Permeable-Phenotype (%) [11]: 0%
Population Mitochondria Different-Phenotype (%) [11]: 98%
Population Mitotic Cells (%) [11]: 40%
Population Normal (%) [11]: 81%
Population Pyknosed Nuclei (%) [11]: 51%
Population Tubulin-Different-Phenotype (%) [11]: 89%
Total Cell Count [11]: 227
Population Apoptotic (%) [12]: 21%
Population Fragmented Nuclei (%) [12]: 4%
Population Healthy Nuclei (%) [12]: 77%
Population Hoechst High Intensity Objects (%) [12]: 4%
Population Membrane Permeable-Phenotype (%) [12]: 1%
Population Mitochondria Different-Phenotype (%) [12]: 29%
Population Mitotic Cells (%) [12]: 78%
Population Normal (%) [12]: 95%
Population Pyknosed Nuclei (%) [12]: 17%
Population Tubulin-Different-Phenotype (%) [12]: 44%
Total Cell Count [12]: 383

C[C@@]1(C(=O)Nc2ccc(F)nc2)CCCN1c1nc(Nc2cc(C3CC3)n[nH]2)c2cccn2n1 [BMS-754807]
Population Apoptotic (%) [1]: 24%
Population Fragmented Nuclei (%) [1]: 19%
Population Healthy Nuclei (%) [1]: 38%
Population Hoechst High Intensity Objects (%) [1]: 25%
Population Membrane Permeable-Phenotype (%) [1]: 7%
Population Mitochondria Different-Phenotype (%) [1]: 32%
Population Mitotic Cells (%) [1]: 75%
Population Normal (%) [1]: 74%
Population Pyknosed Nuclei (%) [1]: 42%
Population Tubulin-Different-Phenotype (%) [1]: 68%
Total Cell Count [1]: 622
Population Apoptotic (%) [2]: 20%
Population Fragmented Nuclei (%) [2]: 3%
Population Healthy Nuclei (%) [2]: 72%
Population Hoechst High Intensity Objects (%) [2]: 12%
Population Mitochondria Different-Phenotype (%) [2]: 57%
Population Mitotic Cells (%) [2]: 80%
Population Normal (%) [2]: 87%
Population Pyknosed Nuclei (%) [2]: 23%
Population Tubulin-Different-Phenotype (%) [2]: 92%
Total Cell Count [2]: 768
Population Fragmented Nuclei (%) [3]: 13% and 14%
Population Hoechst High Intensity Objects (%) [3]: 17% and 19%
Population Membrane Permeable-Phenotype (%) [3]: 9% and 4%
Population Normal (%) [3]: 82% and 80%
Population Pyknosed Nuclei (%) [3]: 71% and 26%
Total Cell Count [3]: 259 and 598
Population Fragmented Nuclei (%) [4]: 7% and 3%
Population Hoechst High Intensity Objects (%) [4]: 9% and 6%
Population Membrane Permeable-Phenotype (%) [4]: 10% and 3%
Population Mitotic Cells (%) [4]: 51%
Population Normal (%) [4]: 90% and 93%
Population Tubulin-Different-Phenotype (%) [4]: 94% and 44%
Population Apoptotic (%) [5]: 25%
Population Fragmented Nuclei (%) [5]: 18%
Population Healthy Nuclei (%) [5]: 56%
Population Hoechst High Intensity Objects (%) [5]: 20%
Population Membrane Permeable-Phenotype (%) [5]: 8%
Population Mitochondria Different-Phenotype (%) [5]: 32%
Population Mitotic Cells (%) [5]: 74%
Population Normal (%) [5]: 79%
Population Pyknosed Nuclei (%) [5]: 25%
Population Tubulin-Different-Phenotype (%) [5]: 79%
Total Cell Count [5]: 652
Population Apoptotic (%) [6]: 17%
Population Fragmented Nuclei (%) [6]: 3%
Population Healthy Nuclei (%) [6]: 82%
Population Hoechst High Intensity Objects (%) [6]: 9%
Population Membrane Permeable-Phenotype (%) [6]: 10%
Population Mitochondria Different-Phenotype (%) [6]: 44%
Population Mitotic Cells (%) [6]: 82%
Population Normal (%) [6]: 90%
Population Pyknosed Nuclei (%) [6]: 13%
Population Tubulin-Different-Phenotype (%) [6]: 95%
Total Cell Count [6]: 865
Population Apoptotic (%) [7]: 70% and 26%
Population Fragmented Nuclei (%) [7]: 17% and 14%
Population Hoechst High Intensity Objects (%) [7]: 14% and 19%
Population Membrane Permeable-Phenotype (%) [7]: 2% and 5%
Population Mitotic Cells (%) [7]: 29% and 73%
Population Normal (%) [7]: 85% and 80%
Population Tubulin-Different-Phenotype (%) [7]: 94% and 44%
Total Cell Count [7]: 284 and 562
Population Fragmented Nuclei (%) [8]: 6% and 8%
Population Hoechst High Intensity Objects (%) [8]: 10% and 8%
Population Membrane Permeable-Phenotype (%) [8]: 10% and 4%
Population Mitotic Cells (%) [8]: 30% and 81%
Population Normal (%) [8]: 89% and 91%
Population Tubulin-Different-Phenotype (%) [8]: 95% and 56%
Population Apoptotic (%) [11]: 65%
Population Fragmented Nuclei (%) [11]: 17%
Population Healthy Nuclei (%) [11]: 7%
Population Hoechst High Intensity Objects (%) [11]: 15%
Population Membrane Permeable-Phenotype (%) [11]: 15%
Population Mitochondria Different-Phenotype (%) [11]: 94%
Population Mitotic Cells (%) [11]: 34%
Population Normal (%) [11]: 84%
Population Pyknosed Nuclei (%) [11]: 74%
Population Tubulin-Different-Phenotype (%) [11]: 94%
Total Cell Count [11]: 290
Population Apoptotic (%) [12]: 78%
Population Fragmented Nuclei (%) [12]: 4%
Population Healthy Nuclei (%) [12]: 57%
Population Hoechst High Intensity Objects (%) [12]: 7%
Population Membrane Permeable-Phenotype (%) [12]: 3%
Population Mitochondria Different-Phenotype (%) [12]: 85%
Population Mitotic Cells (%) [12]: 21%
Population Normal (%) [12]: 92%
Population Pyknosed Nuclei (%) [12]: 37%
Population Tubulin-Different-Phenotype (%) [12]: 96%
Total Cell Count [12]: 199
